Calls of active or inactive are those of the source. The rule behind the calls is not given here.

For assay [1], the target named is Serine/threonine-protein kinase B-raf (Homo sapiens, UniProt P15056, V600E). The assay is described as follows: Inhibition of BRAF V600E mutant.
Assay [2] deals with Serine/threonine-protein kinase PAK 4 (Homo sapiens) (UniProt O96013). The experiment in a line: Inhibition of human PAK4 at 10 uM.
In assay [3] the target is Calcium/calmodulin-dependent protein kinase kinase 2 (Homo sapiens) (UniProt Q96RR4). The assay is described as follows: Inhibition of human CAMKKbeta at 10 uM.
In assay [4] the target is Serine/threonine-protein kinase pim-1 (Homo sapiens) (UniProt P11309). The assay is described as follows: Inhibition of human PIM1 at 10 uM.
The target in assay [5] is Serine/threonine-protein kinase BRSK2 (Homo sapiens) (UniProt Q8IWQ3). The experiment in a line: Inhibition of human BRSK2 at 10 uM.
In assay [6] the target is Mitogen-activated protein kinase 3 (Homo sapiens) (UniProt P27361). The assay is described as follows: Inhibition of human ERK1 at 10 uM.
Assay [7] deals with Fibroblast growth factor receptor 1 (Homo sapiens) (UniProt P11362). The experiment in a line: Inhibition of human FGFR1 at 10 uM.
The target of the next assay is Aurora kinase B (Homo sapiens, UniProt Q96GD4). The experiment in a line: Inhibition of Aurora B up to 100 uM. Summed up: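 Buffer was HEPES-NaOH pH 7.5 with MgCl2, MnCl2, vanadate, DTT, PEG20000 and 1% DMSO. Run 80 min at 30 °C, quenched with 2% H3PO4, NaCl-washed, then scintillation-counted. IC50 fitted from 10 concentrations tested once each.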
In assay [8] the target is Dual specificity mitogen-activated protein kinase kinase 1 (Oryctolagus cuniculus) (UniProt P29678). The experiment in a line: Inhibition of rabbit MKK1 at 10 uM.
Assay [9] addresses Mitogen-activated protein kinase 8 (Homo sapiens) (UniProt P45983). The experiment in a line: Inhibition of JNK1alpha1 at 10 uM.
Assay [10] deals with Mitogen-activated protein kinase 13 (Homo sapiens) (UniProt O15264). The assay is described as follows: Inhibition of SAPK4 at 10 uM.
The target of assay [11] is MAP kinase-activated protein kinase 5 (Homo sapiens) (UniProt Q8IW41). The experiment in a line: Inhibition of PRAK at 10 uM.
Assay [12] in a line: Inhibition of PKA at 10 uM.
Assay [13] relates to Ribosomal protein S6 kinase beta-1 (Homo sapiens), P23443 [T412E]. The assay is described as follows: Inhibition of S6K1 T412E mutant at 10 uM.
In assay [14] the target is Glycogen synthase kinase-3 beta (Homo sapiens) (UniProt P49841). The assay is described as follows: Inhibition of GSK3-beta at 10 uM.
Assay [15] concerns the target Rho-associated protein kinase 2 (Rattus norvegicus) (UniProt Q62868). The experiment in a line: Inhibition of rat ROCK2 at 10 uM.
The target of assay [16] is Tyrosine-protein kinase CSK (Homo sapiens) (UniProt P41240). The experiment in a line: Inhibition of CSK at 10 uM.
For assay [17], the target named is Serine/threonine-protein kinase Nek2 (Homo sapiens) (UniProt P51955). The experiment in a line: Inhibition of NEK2a at 10 uM.
The target of assay [18] is Myosin light chain kinase, smooth muscle (Homo sapiens) (UniProt Q15746). The experiment in a line: Inhibition of smMLCK at 10 uM.
The target of assay [19] is MAP kinase-interacting serine/threonine-protein kinase 2 (Homo sapiens) (UniProt Q9HBH9). The assay is described as follows: Inhibition of MNK2alpha at 10 uM.
For assay [20], the target named is Serine/threonine-protein kinase pim-2 (Homo sapiens) (UniProt Q9P1W9). The experiment in a line: Inhibition of PIM2 at 10 uM.
The target in assay [21] is Serine/threonine-protein kinase PLK1 (Homo sapiens) (UniProt P53350). The experiment in a line: Inhibition of human PLK1 at 10 uM.
Assay [22] addresses Mitogen-activated protein kinase 9 (Homo sapiens) (UniProt P45984). The experiment in a line: Inhibition of human JNK2 at 10 uM.
In assay [23] the target is 3-phosphoinositide-dependent protein kinase 1 (PDPK1) (Homo sapiens) (UniProt O15530). The assay is described as follows: Inhibition of PDK1 (delta 1-51) at 10 uM.
Assay [24] deals with Receptor tyrosine-protein kinase erbB-2 (Homo sapiens, UniProt P04626). The experiment in a line: Inhibition of ERBB2 up to 100 uM. Put shortly:
(§1)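 Buffer: HEPES-NaOH pH 7.5, Mg2+/Mn2+, vanadate, DTT, PEG20000, 1% DMSO. Incubated 30 °C for 80 min, stopped with 2% H3PO4, washed, and scintillation-counted. IC50 from 10 concentrations in singlicate.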

Another assay addresses Angiopoietin-1 receptor (Homo sapiens, UniProt Q02763). The experiment in a line: Inhibition of TIE2 up to 100 uM.
Assay [25] deals with Epidermal growth factor receptor (Homo sapiens, UniProt P00533). The assay is described as follows: Inhibition of EGFR up to 100 uM. Summed up:
as §1

Sequence of Myosin light chain kinase, smooth muscle (Homo sapiens) (Q15746 whole entry): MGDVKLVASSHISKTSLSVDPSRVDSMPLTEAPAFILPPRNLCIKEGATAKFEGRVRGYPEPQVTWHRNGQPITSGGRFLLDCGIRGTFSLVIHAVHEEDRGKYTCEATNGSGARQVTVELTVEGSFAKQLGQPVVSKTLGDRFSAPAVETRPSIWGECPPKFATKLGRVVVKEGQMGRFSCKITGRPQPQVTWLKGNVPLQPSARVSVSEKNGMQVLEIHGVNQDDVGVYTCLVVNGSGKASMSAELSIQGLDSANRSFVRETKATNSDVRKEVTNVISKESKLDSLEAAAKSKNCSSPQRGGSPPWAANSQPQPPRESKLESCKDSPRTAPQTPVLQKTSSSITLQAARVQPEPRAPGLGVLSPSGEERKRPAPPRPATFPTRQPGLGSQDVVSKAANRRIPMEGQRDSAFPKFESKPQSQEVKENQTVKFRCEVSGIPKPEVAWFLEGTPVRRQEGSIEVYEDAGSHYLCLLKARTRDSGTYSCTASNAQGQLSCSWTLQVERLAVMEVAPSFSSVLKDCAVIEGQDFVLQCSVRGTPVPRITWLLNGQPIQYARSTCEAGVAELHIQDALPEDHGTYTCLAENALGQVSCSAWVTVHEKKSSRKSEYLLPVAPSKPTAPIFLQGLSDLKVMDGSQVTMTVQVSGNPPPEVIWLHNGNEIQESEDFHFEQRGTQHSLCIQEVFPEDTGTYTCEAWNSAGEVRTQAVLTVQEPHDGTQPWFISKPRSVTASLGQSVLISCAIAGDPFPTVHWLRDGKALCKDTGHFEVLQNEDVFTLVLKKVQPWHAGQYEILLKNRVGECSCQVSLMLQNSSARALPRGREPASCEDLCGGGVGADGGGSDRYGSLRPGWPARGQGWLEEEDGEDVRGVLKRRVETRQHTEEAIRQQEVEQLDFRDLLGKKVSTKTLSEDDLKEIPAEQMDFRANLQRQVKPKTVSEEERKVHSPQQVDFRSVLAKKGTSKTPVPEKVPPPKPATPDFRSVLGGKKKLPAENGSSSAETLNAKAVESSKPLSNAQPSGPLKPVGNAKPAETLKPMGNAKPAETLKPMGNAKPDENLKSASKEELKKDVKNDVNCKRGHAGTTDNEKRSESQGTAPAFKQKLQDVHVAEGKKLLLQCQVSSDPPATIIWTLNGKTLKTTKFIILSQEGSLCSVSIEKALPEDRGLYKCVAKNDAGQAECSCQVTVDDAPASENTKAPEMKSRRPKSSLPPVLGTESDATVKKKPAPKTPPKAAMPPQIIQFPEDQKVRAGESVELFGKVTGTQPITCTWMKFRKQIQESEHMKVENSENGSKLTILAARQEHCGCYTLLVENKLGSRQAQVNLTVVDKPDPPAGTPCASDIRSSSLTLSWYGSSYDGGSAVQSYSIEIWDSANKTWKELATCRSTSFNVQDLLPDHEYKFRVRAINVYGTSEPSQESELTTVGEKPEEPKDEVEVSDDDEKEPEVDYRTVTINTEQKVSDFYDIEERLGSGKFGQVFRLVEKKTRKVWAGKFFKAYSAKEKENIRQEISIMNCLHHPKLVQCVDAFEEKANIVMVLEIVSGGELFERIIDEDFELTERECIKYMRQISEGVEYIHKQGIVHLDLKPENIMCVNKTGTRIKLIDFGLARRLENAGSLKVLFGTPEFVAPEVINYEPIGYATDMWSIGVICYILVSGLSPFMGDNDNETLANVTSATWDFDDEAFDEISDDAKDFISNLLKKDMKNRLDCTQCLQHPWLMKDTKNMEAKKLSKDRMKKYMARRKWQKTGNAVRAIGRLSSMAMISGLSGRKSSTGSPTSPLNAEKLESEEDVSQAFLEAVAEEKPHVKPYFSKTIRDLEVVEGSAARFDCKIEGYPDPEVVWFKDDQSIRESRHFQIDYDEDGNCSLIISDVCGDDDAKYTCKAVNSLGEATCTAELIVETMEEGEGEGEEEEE
Sequence of Epidermal growth factor receptor (P00533 whole entry): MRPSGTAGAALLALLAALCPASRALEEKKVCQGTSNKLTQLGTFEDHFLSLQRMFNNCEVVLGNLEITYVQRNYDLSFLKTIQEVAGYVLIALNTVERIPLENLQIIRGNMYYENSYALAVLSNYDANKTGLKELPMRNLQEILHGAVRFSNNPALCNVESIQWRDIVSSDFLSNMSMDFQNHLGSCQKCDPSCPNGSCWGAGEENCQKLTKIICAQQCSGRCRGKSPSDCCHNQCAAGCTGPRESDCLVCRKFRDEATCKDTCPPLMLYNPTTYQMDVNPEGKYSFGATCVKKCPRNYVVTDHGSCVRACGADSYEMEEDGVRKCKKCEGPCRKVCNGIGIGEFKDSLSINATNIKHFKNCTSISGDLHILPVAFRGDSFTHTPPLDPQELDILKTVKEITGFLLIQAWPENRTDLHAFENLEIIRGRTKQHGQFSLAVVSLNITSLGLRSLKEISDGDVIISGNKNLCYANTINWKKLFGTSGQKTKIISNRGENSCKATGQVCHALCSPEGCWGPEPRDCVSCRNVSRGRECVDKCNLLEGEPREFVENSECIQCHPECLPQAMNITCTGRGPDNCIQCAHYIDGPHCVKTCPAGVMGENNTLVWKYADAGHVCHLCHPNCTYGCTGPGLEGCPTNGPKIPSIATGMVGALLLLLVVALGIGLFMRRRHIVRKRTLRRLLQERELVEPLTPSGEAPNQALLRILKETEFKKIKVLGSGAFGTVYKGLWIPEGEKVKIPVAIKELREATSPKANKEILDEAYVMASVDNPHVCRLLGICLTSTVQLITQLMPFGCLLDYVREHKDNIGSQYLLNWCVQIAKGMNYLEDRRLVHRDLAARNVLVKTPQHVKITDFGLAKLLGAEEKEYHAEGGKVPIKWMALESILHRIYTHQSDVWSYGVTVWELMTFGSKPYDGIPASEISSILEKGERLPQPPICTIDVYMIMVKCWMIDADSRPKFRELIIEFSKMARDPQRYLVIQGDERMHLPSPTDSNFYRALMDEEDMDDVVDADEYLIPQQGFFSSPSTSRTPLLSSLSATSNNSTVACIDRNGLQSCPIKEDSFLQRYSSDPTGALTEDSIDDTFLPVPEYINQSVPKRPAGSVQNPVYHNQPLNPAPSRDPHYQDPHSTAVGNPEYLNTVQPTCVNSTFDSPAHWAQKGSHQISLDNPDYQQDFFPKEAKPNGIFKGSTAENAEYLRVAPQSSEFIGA
Sequence of Serine/threonine-protein kinase BRSK2 (Homo sapiens) (Q8IWQ3 whole entry): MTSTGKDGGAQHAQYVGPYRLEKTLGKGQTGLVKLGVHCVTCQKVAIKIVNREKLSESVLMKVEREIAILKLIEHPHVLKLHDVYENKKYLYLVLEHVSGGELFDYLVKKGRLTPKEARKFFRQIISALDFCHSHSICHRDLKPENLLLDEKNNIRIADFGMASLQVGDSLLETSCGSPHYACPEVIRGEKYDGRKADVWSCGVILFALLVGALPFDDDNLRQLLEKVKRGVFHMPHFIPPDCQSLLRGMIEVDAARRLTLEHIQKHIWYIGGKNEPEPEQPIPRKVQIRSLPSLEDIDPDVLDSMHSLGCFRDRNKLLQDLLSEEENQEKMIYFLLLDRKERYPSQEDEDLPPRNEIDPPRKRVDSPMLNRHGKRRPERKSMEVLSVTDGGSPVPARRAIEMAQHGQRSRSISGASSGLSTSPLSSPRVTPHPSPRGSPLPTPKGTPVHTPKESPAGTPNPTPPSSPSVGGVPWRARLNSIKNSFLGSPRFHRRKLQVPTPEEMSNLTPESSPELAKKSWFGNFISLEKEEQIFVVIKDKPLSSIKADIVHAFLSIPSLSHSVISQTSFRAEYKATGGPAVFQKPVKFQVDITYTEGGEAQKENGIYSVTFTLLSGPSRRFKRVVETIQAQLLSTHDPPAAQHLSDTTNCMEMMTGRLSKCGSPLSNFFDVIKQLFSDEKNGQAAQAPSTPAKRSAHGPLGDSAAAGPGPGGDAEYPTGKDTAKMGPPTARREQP
Sequence of Dual specificity mitogen-activated protein kinase kinase 1 (Oryctolagus cuniculus) (P29678 whole entry): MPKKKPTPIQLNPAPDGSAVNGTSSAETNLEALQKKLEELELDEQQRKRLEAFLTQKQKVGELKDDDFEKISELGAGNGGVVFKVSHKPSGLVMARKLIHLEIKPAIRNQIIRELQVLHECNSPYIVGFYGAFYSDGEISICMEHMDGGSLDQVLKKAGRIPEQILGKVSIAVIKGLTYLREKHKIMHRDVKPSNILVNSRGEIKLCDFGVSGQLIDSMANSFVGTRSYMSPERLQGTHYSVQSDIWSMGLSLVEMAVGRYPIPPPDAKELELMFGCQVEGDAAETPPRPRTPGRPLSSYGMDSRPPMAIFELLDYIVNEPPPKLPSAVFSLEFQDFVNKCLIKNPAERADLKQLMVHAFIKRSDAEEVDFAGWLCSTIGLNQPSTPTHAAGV
Sequence of Serine/threonine-protein kinase Nek2 (Homo sapiens) (P51955 whole entry): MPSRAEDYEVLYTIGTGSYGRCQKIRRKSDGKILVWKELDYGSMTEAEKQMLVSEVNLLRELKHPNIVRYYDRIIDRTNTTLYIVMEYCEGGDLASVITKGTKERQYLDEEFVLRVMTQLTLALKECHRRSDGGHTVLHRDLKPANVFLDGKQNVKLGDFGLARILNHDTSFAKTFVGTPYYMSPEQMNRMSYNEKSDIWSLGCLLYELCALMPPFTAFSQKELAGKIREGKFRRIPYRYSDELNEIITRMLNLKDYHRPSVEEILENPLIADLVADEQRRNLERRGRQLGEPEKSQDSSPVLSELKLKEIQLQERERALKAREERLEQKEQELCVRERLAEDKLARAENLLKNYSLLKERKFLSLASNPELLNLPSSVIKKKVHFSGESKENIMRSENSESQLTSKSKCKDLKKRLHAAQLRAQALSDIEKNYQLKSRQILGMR
Sequence of Aurora kinase B (Q96GD4 whole entry): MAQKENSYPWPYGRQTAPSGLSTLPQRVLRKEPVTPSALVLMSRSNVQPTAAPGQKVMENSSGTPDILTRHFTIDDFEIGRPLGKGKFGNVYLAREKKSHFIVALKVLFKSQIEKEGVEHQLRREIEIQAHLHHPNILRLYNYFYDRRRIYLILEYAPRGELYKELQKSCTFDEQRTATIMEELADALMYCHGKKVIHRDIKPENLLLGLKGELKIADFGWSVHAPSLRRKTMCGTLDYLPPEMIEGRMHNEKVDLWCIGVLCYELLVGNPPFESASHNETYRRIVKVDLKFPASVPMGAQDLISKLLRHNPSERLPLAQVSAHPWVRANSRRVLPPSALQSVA

With `Nc1ncnc2c1ncn2CC(=O)c1c[nH]c2ccccc12`, in [1], the IC50 – broadly, the point on the concentration scale where inhibition reaches its midpoint – was found to be 82 µM.

For `Nc1ncnc2ncn(CC(=O)c3c[nH]c4ccccc34)c12`, the inhibition result in assay [2], in assay [3], in assay [4], in assay [5], in [6] and in [7] was “inactive” in each case. Further, the inhibition entry (at Aurora kinase B; in assay [8]; in assay [9]; in assay [10]; in [11]; in [12]) was “inactive” each time. The inhibition entry in [13], in [14], in [15], in assay [16], in [17] and in assay [18] was “inactive” throughout. The inhibition entry in assay [19], in assay [20], in [21], in [22] and in assay [23] was “inactive” in each case.

On to `Nc1ncnc2c1ncn2CC(=O)c1ccccc1`, for which the inhibition entry (in assay [24]; at Angiopoietin-1 receptor) was “inactive” throughout.

Turning to `Nc1ncnc2ncn(CC(=O)c3ccccc3)c12`, the inhibition result in [25] is “inactive”.
